For orientation: pIC50 means −log10 of the IC50, conventionally taken in molar units.

The test system of one test is HT-29. Kind of test: Antiproliferative activity against human HT-29 cells incubated for 72 hrs by SRB assay. The test is classed as functional, cell-based. The note with it: HT-29, 72 h. A digest of the protocol:
(§1)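 Purified isolates were screened for cytotoxicity against HT-29 and PC-3 human cancer cells, with paclitaxel as the positive control for both lines.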
A general note: The SRB assay estimates cell density from bound dye.

The subject of the next test is PC-3. Kind of test: Antiproliferative activity against human PC3 cells incubated for 72 hrs by SRB assay. The test is classed as functional, cell-based. The note with it: PC-3, 72 h. A digest of the protocol:
as §1

pIC50: −log10 of the molar value.

For `COc1ccc([C@@]23Oc4cc5c(c(OC)c4[C@]2(O)[C@H](O)[C@H](C(N)=O)[C@H]3c2ccccc2)[C@@H]2OC[C@H]([C@H](O)CO)O[C@@H]2O5)cc1`, the pIC50 in the test with HT-29 and with PC-3 was < 5.00 in each case.

`COc1ccc([C@@]23Oc4cc5c(c(OC)c4[C@]2(O)[C@H](O)[C@H](C(N)=O)[C@H]3c2ccccc2)[C@@H]2OC[C@H]([C@@H](O)CO)O[C@@H]2O5)cc1`: the pIC50 in the test with HT-29 and in the test on PC-3 was < 5.00 throughout.

On to `COc1ccc([C@@]23Oc4cc5c(c(OC)c4[C@]2(O)[C@H](O)[C@H](C(N)=O)[C@H]3c2ccccc2)[C@H]2OC[C@H]([C@@H](O)CO)O[C@H]2O5)cc1`, for which the negative-log IC50 (pIC50) in the test on HT-29 and in the test on PC-3 was < 5.00 in each case.

`COc1ccc([C@@]23Oc4cc5c(c(OC)c4[C@]2(O)[C@H](O)[C@H](C(N)=O)[C@H]3c2ccccc2)[C@H]2OC[C@H]([C@H](O)CO)O[C@H]2O5)cc1`: the negative-log IC50 (pIC50) with HT-29 and in the test with PC-3 was < 5.00 in each case.

Take `COc1ccc([C@@]23Oc4cc(O[C@@H]5O[C@@H]([C@@H](O)CO)COC5O)cc(OC)c4[C@]2(O)[C@H](O)[C@H](C(N)=O)[C@H]3c2ccccc2)cc1` (mixture of isomers): the negative logarithm of the IC50 (pIC50) with HT-29 and in the test on PC-3 was 5.64 in each case.

The values are drawn from ChEMBL document CHEMBL4414620, “Structurally Modified Cyclopenta[b]benzofuran Analogues Isolated from Aglaia perviridis” (J Nat Prod, 2019).
